The target of assay [1] is T1, Serotonin 3 (5-HT3) receptor (Rattus norvegicus, UniProt P35563+Q9JJ16).
T1 sequence (P35563 whole entry): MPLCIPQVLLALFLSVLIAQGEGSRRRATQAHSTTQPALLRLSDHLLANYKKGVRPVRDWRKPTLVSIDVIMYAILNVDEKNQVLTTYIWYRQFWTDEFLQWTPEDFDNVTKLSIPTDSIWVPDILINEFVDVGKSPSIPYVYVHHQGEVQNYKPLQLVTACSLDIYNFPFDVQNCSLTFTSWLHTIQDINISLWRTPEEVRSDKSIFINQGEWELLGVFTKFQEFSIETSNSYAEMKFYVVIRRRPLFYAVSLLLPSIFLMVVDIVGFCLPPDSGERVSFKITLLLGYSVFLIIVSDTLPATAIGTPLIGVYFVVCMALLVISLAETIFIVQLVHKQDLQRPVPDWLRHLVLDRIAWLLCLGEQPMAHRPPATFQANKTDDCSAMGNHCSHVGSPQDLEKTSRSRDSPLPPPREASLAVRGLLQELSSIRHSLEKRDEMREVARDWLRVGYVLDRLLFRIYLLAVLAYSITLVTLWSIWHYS
T1 sequence (Q9JJ16 whole entry): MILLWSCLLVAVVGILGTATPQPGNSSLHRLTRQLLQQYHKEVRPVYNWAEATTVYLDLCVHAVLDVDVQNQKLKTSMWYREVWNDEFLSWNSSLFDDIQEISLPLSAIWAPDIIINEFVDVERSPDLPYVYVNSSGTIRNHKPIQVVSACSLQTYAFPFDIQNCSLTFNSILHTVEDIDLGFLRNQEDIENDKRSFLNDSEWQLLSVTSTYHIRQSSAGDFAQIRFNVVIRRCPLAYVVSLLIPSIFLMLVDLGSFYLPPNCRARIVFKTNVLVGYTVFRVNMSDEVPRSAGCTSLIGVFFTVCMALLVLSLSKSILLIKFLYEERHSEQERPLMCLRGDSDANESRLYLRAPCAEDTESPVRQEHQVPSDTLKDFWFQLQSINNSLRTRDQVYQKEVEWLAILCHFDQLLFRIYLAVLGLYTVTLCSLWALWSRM
Description: Binding affinity for 5-hydroxytryptamine 3 receptor in rat cerebral cortex, determined by displacement of [3H]GR-65630. The format is tissue-based. The gist of the method: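 Membranes from cortex of male Wistar rats (250–300 g); 0.04 mg membrane incubated with 0.2 nM […], 60 min, 22 °C; filtration, three washes, filter counting. Nonspecific binding defined with 1 mM ICS205-930. Six replicates per dose; displacement curves fitted by nonlinear regression to give IC50, converted to Ki by Cheng–Prusoff.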

For assay [2], the system named is 5-HT3 receptor (Cavia porcellus). In words: Maximal partial agonist activity at 5-hydroxytryptamine 3 receptor of isolated guinea pig ileum as ratio to 5-HT response.
Assay [3] has the same test system. In words: Potency of partial agonist action given by concentration producing 50% of individual maximal contraction of isolated guinea pig ileum.
Assay [4] addresses T2, 5-hydroxytryptamine receptor 1F (Rattus norvegicus) (UniProt P30940).
T2 sequence (whole entry): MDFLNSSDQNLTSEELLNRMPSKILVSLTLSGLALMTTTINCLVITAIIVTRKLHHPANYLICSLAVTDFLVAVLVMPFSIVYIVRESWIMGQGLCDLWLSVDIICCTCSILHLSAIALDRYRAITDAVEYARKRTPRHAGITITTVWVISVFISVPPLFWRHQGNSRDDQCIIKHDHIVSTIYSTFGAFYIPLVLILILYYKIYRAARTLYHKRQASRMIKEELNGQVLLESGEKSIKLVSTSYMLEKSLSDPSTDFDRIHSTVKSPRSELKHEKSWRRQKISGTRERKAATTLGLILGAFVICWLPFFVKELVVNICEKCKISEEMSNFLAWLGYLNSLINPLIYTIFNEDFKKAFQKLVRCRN
Description: Inhibitory activity against 5-hydroxytryptamine 1 receptor using [3H]5-HT as radioligand at 10e-5 M concentration.

Assay [5] addresses T3, 5-hydroxytryptamine receptor 1A (Mus musculus) (UniProt Q64264).
T3 sequence (whole entry): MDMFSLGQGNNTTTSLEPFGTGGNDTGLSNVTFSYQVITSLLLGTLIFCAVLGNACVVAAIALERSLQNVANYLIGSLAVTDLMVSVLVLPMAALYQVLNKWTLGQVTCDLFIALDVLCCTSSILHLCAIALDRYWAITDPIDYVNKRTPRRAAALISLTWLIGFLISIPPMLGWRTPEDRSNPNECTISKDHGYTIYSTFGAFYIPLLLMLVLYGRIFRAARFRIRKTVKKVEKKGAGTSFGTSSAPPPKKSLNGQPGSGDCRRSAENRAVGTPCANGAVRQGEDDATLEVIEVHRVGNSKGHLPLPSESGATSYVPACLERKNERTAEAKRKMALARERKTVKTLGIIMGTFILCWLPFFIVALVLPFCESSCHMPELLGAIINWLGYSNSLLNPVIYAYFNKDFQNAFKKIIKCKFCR
Description: Inhibitory activity against 5-hydroxytryptamine 1A receptor using [3H]8-OH-DPAT as radioligand at 10e-5 M concentration.

Assay [6] concerns the target 5-hydroxytryptamine receptor 2A (Bos taurus) (UniProt Q75Z89). In words: Inhibitory activity against 5-hydroxytryptamine 2 receptor using [3H]-ketanserin as radioligand at 10e-5 M concentration.
Assay [7] deals with T1, Serotonin 3 (5-HT3) receptor. Description: Binding affinity for 5-hydroxytryptamine 3 receptor was determined by measuring displacement of [3H]GR-65630 from rat brain cortices.
Assay [8] concerns the target GABA-A receptor; anion channel (Homo sapiens) (UniProt P14867+P47870+P18507+P28472+P48169+Q99928+Q9UN88+P34903+O00591+O14764+Q8N1C3+P18505+P78334+P47869+P31644+Q16445). In words: Inhibition of [3H]flunitrazepam binding to GABA-A central benzodiazepine receptor at 10e-5 M. The format is protein-complex assay.
For assay [9], the target named is Beta-2 adrenergic receptor (Canis lupus familiaris) (UniProt P54833). Description: Inhibitory activity against non-selective beta adrenergic receptor using [3H]DHA as radioligand at 10e-5 M concentration.
Beta-2 adrenergic receptor (Canis lupus familiaris), sequence (P54833 whole entry, looked up): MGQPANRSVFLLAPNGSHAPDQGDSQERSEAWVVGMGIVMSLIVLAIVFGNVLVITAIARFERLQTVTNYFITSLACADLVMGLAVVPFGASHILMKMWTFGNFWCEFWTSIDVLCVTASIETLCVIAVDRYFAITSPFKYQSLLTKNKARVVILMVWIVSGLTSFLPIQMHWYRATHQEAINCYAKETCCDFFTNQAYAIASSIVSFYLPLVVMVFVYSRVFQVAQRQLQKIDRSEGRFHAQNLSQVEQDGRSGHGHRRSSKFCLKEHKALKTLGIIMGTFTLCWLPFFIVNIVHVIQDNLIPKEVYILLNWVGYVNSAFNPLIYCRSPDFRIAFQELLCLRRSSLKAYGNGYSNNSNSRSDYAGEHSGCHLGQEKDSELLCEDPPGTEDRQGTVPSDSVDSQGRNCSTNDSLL
Assay [10] concerns the target D(1A) dopamine receptor (Mus musculus) (UniProt Q61616). In words: Inhibitory activity against Dopamine receptor D1 using [3H]SCH-23390 as radioligand at 10e-5 M concentration at 10e-5 M concentration.
The subject of assay [11] is Mus musculus. Description: Inhibitory activity against 5-HT evoked diarrhea in mice, sc. The format is functional. Particulars: read-out: ID50 (the source's name).
Assay [12] relates to Mus musculus. In words: Transition time (time required to evacuate the glass bead) in the distal colon in mice at dose 0.3 mg/kg. It is filed as functional. In short, it runs like this: (§1)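 Male mice fasted 4 h. Compound given sc 20 min before a 3 mm glass bead was inserted 3 cm into the distal colon; time to expel the bead was recorded. 8 animals per group, mean ± SEM. Compared with control by ANOVA followed by Steel's multiple range test, p < 0.05.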

The test system of assay [13] is Mus musculus. Description: Transition time (time required to evacuate the glass bead) in the distal colon in mice at dose 3 mg/kg. The format is functional. The gist of the method:
as §1

For assay [14], the system named is Mus musculus. Description: Transition time (time required to evacuate the glass bead) in the distal colon in mice at dose 30 mg/kg. The format is functional. The gist of the method:
as §1

The species named for assay [15] is Rattus norvegicus. Description: Inhibitory dose against 5-HT-Evoked Bezold-Jarisch (B-J) reflex in rats. It is filed as functional. The conditions noted are these: read-out: ID50 (the source's name).
Assay [16] deals with D(2) dopamine receptor (Homo sapiens) (UniProt P14416). In words: Inhibitory activity against Dopamine receptor D2 using [3H]-spiperone as radioligand at 10e-5 M concentration.
D(2) dopamine receptor (Homo sapiens), sequence (P14416 whole entry): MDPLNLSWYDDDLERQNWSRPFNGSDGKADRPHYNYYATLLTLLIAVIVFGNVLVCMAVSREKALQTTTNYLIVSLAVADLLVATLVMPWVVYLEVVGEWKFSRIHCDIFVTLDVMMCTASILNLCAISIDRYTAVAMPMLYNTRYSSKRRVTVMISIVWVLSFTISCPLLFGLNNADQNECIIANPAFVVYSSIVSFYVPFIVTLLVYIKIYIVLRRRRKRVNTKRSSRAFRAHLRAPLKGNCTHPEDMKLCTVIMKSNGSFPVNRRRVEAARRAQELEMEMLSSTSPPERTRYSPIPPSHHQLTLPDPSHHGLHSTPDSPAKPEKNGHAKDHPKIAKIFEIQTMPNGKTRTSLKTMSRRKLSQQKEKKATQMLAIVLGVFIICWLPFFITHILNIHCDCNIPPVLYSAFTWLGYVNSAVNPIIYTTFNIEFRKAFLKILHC
For assay [17], the system named is Alpha-1 adrenergic receptor (Rattus norvegicus). Description: Inhibitory activity against Alpha-1 adrenergic receptor using [3H]prazosin as radioligand at 10e-5 M concentration.
The test system of assay [18] is Alpha-2 adrenergic receptor (Rattus norvegicus). In words: Inhibitory activity against Alpha-2 adrenergic receptor using [3H]rauwolscine as radioligand at 10e-5 M concentration.
The test system of assay [19] is Mus musculus. In words: Transition time (time required to evacuate the glass bead) in the distal colon in mice at dose 1 mg/kg. The format is functional. The gist of the method: as §1

Each structure is given as a SMILES string.

24 molecules from ChEMBL document CHEMBL1131050, “Benzoxazole derivatives as novel 5-HT3 receptor partial agonists in the gut” (J Med Chem, 1998) can be followed below.

D(1A) dopamine receptor (Mus musculus), sequence (Q61616 whole entry): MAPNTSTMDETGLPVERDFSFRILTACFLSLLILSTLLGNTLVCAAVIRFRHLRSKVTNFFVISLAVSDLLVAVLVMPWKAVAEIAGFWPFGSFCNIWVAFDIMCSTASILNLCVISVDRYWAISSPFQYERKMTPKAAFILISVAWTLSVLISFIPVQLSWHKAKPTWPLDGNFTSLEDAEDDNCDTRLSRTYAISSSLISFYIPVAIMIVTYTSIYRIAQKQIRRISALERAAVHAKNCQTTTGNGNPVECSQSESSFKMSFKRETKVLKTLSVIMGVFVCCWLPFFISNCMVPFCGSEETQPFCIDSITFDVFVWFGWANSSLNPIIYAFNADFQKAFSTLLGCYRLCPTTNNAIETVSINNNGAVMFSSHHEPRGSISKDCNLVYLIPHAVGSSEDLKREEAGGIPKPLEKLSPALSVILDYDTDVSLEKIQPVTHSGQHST
5-hydroxytryptamine receptor 2A (Bos taurus), sequence (Q75Z89 whole entry): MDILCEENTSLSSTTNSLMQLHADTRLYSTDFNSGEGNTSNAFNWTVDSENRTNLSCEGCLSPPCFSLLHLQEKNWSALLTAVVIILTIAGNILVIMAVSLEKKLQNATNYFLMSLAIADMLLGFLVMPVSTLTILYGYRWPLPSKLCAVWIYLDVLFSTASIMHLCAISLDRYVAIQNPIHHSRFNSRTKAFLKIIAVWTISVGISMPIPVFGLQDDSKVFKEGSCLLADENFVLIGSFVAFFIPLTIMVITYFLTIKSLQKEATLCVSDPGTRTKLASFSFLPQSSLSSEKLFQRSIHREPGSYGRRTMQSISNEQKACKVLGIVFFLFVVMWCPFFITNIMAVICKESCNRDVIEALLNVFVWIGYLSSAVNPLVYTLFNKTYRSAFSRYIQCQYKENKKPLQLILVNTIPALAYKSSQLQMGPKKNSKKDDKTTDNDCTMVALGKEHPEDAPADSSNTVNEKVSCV

Regarding `c1ccc2oc(C3CCNCC3)nc2c1`, the “inhibition at 10^-7 M” value in [1] worked out at 39%. Besides, the IA in [2] was 0.31. Moreover, the pD2 in [3] came out at 5.59.
In the case of `Cc1c(Cl)cc2nc(N3CCN(C)CC3)oc2c1Cl`, the “inhibition at 10^-7 M” value in assay [1] is 96%. Further, the IA in assay [2] turned out to be 0.1. Also, in assay [3], the pD2 was 6.64.
The corresponding values for `Cc1cc2nc(N3CCN(C)CC3)oc2cc1C` are 32%, 0.66 and 6.16.
`c1ccc2oc(N3CCNCC3)nc2c1`: the “inhibition at 10^-7 M” value in assay [1] was found to be 83%.
Take `Cc1cccc2oc(N3CCN(C)CC3)nc12`: the “inhibition at 10^-7 M” value in assay [1] was found to be 25%. Further, the pD2 in [3] is below 5.
The corresponding values for `CCc1ccc2oc(N3CCN(C)CC3)nc2c1` are 11% and below 5.
On to `Cc1ccc2nc(N3CCN(C)CC3)oc2c1`, for which the “inhibition at 10^-7 M” value in assay [1] turned out to be 74%. For the same molecule, the IA in assay [2] stood at 0.85. The pD2 in assay [3] was 5.15.
Turning to `Cc1cc2oc(N3CCN(C)CC3)nc2cc1Cl`, the “inhibition at 10^-7 M” value in assay [1] was found to be 95%. Moreover, the IA in assay [2] was found to be 0.28. This molecule also displayed a pD2 in [3] of 6.28.
`Cc1cc(C)c2oc(N3CCN(C)CC3)nc2c1`: the “inhibition at 10^-7 M” value in [1] was 94%. For the same molecule, in assay [2], the IA worked out at 0.62. In addition, in assay [3], the pD2 is 6.32.
As to `CN1CCCN(c2nc3ccccc3o2)CC1`, the “inhibition at 10^-7 M” value in [1] worked out at 86%. Also, the IA in assay [2] was 0.54. In assay [3], this molecule gave a pD2 of 6.03.
Regarding `CN1CCCN(c2nc3cc(Cl)ccc3o2)CC1`, the “inhibition at 10^-7 M” value in assay [1] worked out at 87%. Besides, the IA in assay [2] was 0.31. In assay [3], this molecule showed a pD2 of 7.
`CN1CCN(c2nc3cc(C(F)(F)F)ccc3o2)CC1`: the “inhibition at 10^-7 M” value in [1] is listed as 22%. Moreover, the pD2 in assay [3] is below 5.
For `Cc1c(Cl)cc2nc(N3CCN(C)CC3)oc2c1C`, the “inhibition at 10^-7 M” value in assay [1] was 101%. The IA in assay [2] was 0.14. In assay [3], this molecule displayed a pD2 of 6.67.
The corresponding values for `CN1CCN(c2nc3cc(F)ccc3o2)CC1` are 91%, 0.64 and 5.57.
For `CN1CCN(c2nc3cc(Cl)ccc3o2)CC1`, in that order: 94%, 0.5 and 6.07.
The corresponding values for `CN1CCN(c2nc3cc(Cl)cc(Cl)c3o2)CC1` are 62%, 0.14 and 6.51.
In the case of `Cc1cc(Cl)cc2nc(N3CCCN(C)CC3)oc12`, the inhibition in assay [4] is 14%; in [5] it was -3%; in assay [6] it was 23%; in [8], 12%; in assay [9] it was 24%; in [10], 18%. Further, the results for the inhibition in assay [16], in [17] and in assay [18] were 5%, 22% and 33%, respectively. Besides, in assay [1], the “inhibition at 10^-7 M” value was 98%. Further, the Ki in assay [7] was 1.1 nM. Also, the results for the ED50 in assay [11] and in assay [15] were 0.3 mg/kg and 0.0876 mg/kg, respectively. In addition, the values for the Time in assay [12], in [13] and in assay [14] were 262.6 s, 357.2 s and 328.8 s, respectively. For the same molecule, in [2], the IA turned out to be 0.12. In [3], the pD2 was 7.76.
As to `CN1CCN(c2nc3ccccc3o2)CC1`, the “inhibition at 10^-7 M” value in [1] worked out at 55%. In addition, in assay [2], the IA was determined as 0.62. Also, in assay [3], the pD2 was 5.01.
Take `Cc1cc(Cl)cc2nc(N3CCN(C)CC3)oc12`: the “inhibition at 10^-7 M” value in assay [1] is 85%. For the same molecule, the IA in assay [2] is 0.24. In assay [3], the pD2 turned out to be 6.7.
For `CN1CCN(c2nc3cc(Br)ccc3o2)CC1`, in that order: 92%, 0.48 and 6.21.
Regarding `c1ccc2oc(N3CCCCC3)nc2c1`, the pD2 in [3] is below 5.
For `Cc1ccc2oc(N3CCN(C)CC3)nc2c1`, the “inhibition at 10^-7 M” value in assay [1] was 83%. Also, the IA in [2] turned out to be 0.72. Further, the pD2 in assay [3] is 6.
In the case of `CN1C2CCCC1CC(NC(=O)c1nn(C)c3ccccc13)C2` (stereo not given) [GRANISETRON], the Time in assay [12] amounted to 373 s; in assay [19], 614 s; in [13], 827 s.
As to `Cc1cccc2nc(N3CCN(C)CC3)oc12`, the “inhibition at 10^-7 M” value in assay [1] came to 77%. The IA in [2] amounted to 0.58. Further, the pD2 in [3] was 5.46.
